Experiments:
[1] = molecular target: Glutamate receptor 3 (Rattus norvegicus) (UniProt P19492); assay: Agonist activity at GluR3 expressed in HEK293 cells by Fluo-4/Ca2+ assay
[2] = molecular target: Glutamate receptor 4 (Rattus norvegicus) (UniProt P19493); assay: Agonist activity at GluR4 expressed in HEK293 cells relative to S-Glutamate by Fluo-4/Ca2+ assay
[3] = molecular target: Glutamate receptor 1 (Rattus norvegicus) (UniProt P19490); assay: Agonist activity at GluR1 expressed in HEK293 cells relative to S-Glutamate by Fluo-4/Ca2+ assay
Sequence of Glutamate receptor 1 (Rattus norvegicus) (P19490 whole entry, looked up): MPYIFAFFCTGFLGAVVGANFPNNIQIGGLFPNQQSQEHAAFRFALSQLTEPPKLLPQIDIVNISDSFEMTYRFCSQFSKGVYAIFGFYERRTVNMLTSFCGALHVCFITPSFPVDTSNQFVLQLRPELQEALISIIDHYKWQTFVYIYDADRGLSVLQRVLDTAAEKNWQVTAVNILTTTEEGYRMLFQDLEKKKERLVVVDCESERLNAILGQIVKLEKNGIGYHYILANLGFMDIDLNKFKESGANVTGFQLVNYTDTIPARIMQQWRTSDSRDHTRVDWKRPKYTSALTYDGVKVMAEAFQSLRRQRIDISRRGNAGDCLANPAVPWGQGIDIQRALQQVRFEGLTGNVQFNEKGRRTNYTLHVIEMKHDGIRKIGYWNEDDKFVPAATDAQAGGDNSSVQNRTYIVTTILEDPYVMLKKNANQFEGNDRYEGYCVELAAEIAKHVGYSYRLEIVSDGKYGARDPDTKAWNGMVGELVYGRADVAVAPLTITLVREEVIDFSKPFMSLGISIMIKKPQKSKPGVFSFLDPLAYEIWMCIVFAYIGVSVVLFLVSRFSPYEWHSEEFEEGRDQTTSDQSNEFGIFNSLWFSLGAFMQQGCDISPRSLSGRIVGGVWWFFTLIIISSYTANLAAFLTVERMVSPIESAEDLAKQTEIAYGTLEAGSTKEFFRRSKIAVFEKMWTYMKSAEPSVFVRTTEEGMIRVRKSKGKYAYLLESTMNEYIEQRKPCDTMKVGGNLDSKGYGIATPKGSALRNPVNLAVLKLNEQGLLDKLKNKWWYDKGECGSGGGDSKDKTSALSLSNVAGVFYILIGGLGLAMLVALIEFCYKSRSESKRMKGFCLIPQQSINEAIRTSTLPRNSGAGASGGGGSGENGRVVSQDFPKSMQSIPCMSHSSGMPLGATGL

[4] = molecular target: Glutamate receptor 1 (Rattus norvegicus) (UniProt P19490); assay: Agonist activity at GluR1 expressed in HEK293 cells by Fluo-4/Ca2+ assay
[5] = molecular target: Glutamate receptor 2 (Rattus norvegicus) (UniProt P19491); assay: Agonist activity at GluR2Q expressed in HEK293 cells by Fluo-4/Ca2+ assay
Sequence of Glutamate receptor 2 (Rattus norvegicus) (P19491 whole entry, looked up): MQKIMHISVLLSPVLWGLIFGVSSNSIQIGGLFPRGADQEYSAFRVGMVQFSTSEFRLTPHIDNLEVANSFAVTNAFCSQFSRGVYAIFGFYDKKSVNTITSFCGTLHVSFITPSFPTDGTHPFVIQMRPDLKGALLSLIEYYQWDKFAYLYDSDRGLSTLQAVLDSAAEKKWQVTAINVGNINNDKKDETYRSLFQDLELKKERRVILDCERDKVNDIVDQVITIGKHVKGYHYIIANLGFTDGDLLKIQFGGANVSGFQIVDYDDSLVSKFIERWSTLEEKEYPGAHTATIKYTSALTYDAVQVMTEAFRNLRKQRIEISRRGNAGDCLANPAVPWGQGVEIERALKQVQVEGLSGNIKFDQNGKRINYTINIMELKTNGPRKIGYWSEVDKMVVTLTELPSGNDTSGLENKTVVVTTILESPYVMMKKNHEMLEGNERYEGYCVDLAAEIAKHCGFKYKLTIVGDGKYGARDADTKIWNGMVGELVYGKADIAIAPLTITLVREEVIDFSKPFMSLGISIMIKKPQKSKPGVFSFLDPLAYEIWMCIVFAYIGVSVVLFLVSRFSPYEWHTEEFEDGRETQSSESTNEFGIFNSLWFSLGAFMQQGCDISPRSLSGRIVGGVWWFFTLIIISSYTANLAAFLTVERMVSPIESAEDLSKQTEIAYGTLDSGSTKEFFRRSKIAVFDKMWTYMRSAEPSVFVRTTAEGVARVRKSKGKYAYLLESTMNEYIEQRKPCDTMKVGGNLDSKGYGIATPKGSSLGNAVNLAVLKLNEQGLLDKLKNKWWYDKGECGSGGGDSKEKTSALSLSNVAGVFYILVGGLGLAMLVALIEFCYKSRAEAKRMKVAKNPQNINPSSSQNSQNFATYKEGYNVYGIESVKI

[6] = molecular target: Glutamate receptor 4 (Rattus norvegicus) (UniProt P19493); assay: Agonist activity at GluR4 expressed in HEK293 cells by Fluo-4/Ca2+ assay
[7] = molecular target: Glutamate receptor 3 (Rattus norvegicus) (UniProt P19492); assay: Agonist activity at GluR3 expressed in HEK293 cells relative to S-Glutamate by Fluo-4/Ca2+ assay
[8] = molecular target: Glutamate receptor 4 (Homo sapiens) (UniProt P48058); assay: Agonist activity at GluR4 expressed in Xenopus oocyte cells relative to S-Glutamate; type: functional, cell-based
Outline: (§1)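 Rat GluR1i mutant or GluR4i cRNA expressed in Xenopus oocytes, recorded by two-electrode voltage clamp 2-3 days after injection. Low-Ca2+ Ringer's (115 mM NaCl, 0.1 mM CaCl2, pH 7.5) was used, with 30 s pretreatment and continuous application of 100 µM CTZ. Peak currents were normalized to 1000 µM glutamate + 100 µM CTZ and fitted to the Hill equation; n = 3.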

[9] = Agonist activity at GluR1 M686V/I687 mutant expressed in HEK293 cells by Fluo-4/Ca2+ assay; type: functional, cell-based; conditions: Homo sapiens
Outline: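 Rat GluR1i mutants, cDNA sequence-verified, transiently transfected into HEK293 cells and kept 2-3 weeks under 3 mg/mL G-418 selection to make polyclonal cells. Cells were plated 16-24 h ahead, loaded with Fluo-4/AM for 1 h at 37 °C, then held in HBSS with 20 mM HEPES, 10 mM CaCl2, 2.5 mM probenecid and 100 µM CTZ, pH 7.4. Fluorescence (ex 485/em 520 nm) was read up to 60 s after agonist addition.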

[10] = system: Glutamate receptor 1 (Homo sapiens), P42261 [D417S,M704V,I705A]; assay: Agonist activity at GluR1 D399S/M686V/I687A mutant expressed in Xenopus oocyte cells relative to S-Glutamate; type: functional, cell-based
Sequence of Glutamate receptor 1 (Homo sapiens), P42261 [D417S,M704V,I705A] (P42261 whole entry D417S/M704V/I705A): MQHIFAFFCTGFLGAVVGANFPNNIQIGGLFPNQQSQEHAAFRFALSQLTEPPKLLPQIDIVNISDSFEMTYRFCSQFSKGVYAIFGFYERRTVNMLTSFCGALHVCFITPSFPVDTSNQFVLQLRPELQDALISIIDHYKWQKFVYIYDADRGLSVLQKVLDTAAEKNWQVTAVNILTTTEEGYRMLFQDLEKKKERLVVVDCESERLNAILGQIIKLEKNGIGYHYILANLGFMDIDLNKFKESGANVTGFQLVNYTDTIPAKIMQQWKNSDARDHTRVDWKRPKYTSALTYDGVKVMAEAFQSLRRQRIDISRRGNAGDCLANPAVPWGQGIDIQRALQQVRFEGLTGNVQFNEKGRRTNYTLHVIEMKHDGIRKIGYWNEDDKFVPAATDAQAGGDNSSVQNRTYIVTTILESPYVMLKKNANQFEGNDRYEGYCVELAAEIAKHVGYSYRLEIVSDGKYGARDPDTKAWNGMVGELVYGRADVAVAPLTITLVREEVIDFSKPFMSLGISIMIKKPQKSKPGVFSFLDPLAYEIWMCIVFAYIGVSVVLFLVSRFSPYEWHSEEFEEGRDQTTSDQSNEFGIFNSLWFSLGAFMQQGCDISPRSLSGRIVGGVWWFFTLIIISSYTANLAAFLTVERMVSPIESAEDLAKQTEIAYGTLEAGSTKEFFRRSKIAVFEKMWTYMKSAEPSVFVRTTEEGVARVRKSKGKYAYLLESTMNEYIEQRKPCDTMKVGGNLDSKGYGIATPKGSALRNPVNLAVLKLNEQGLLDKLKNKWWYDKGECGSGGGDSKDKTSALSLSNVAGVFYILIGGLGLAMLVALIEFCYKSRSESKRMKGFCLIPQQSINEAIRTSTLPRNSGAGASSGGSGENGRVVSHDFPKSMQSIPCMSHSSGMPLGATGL
Outline: as §1

Sequence of Glutamate receptor 3 (Rattus norvegicus) (P19492 whole entry, looked up): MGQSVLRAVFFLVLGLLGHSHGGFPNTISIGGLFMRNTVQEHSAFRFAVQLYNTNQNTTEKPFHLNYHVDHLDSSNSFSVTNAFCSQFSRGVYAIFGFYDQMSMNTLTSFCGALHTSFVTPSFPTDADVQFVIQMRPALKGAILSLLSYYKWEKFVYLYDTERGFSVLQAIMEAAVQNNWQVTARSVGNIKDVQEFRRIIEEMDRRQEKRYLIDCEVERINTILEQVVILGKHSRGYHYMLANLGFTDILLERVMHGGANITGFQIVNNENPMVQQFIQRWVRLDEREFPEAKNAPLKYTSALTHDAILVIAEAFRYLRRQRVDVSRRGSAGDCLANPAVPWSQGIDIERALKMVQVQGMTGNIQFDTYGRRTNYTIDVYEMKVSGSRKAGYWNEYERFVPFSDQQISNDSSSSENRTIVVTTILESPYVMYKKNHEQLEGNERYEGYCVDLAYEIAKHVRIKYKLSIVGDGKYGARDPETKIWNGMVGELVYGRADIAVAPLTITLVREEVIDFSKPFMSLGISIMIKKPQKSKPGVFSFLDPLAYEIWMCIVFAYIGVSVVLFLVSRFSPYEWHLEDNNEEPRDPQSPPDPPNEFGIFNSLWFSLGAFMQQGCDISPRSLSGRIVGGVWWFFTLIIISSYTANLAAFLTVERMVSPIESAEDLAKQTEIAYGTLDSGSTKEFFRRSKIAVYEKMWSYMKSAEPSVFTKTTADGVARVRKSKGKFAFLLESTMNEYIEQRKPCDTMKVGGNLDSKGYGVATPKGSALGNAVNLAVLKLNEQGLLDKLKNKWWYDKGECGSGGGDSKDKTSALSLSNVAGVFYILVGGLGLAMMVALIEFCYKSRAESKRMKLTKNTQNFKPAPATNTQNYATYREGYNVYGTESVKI
Sequence of Glutamate receptor 4 (Rattus norvegicus) (P19493 whole entry, looked up): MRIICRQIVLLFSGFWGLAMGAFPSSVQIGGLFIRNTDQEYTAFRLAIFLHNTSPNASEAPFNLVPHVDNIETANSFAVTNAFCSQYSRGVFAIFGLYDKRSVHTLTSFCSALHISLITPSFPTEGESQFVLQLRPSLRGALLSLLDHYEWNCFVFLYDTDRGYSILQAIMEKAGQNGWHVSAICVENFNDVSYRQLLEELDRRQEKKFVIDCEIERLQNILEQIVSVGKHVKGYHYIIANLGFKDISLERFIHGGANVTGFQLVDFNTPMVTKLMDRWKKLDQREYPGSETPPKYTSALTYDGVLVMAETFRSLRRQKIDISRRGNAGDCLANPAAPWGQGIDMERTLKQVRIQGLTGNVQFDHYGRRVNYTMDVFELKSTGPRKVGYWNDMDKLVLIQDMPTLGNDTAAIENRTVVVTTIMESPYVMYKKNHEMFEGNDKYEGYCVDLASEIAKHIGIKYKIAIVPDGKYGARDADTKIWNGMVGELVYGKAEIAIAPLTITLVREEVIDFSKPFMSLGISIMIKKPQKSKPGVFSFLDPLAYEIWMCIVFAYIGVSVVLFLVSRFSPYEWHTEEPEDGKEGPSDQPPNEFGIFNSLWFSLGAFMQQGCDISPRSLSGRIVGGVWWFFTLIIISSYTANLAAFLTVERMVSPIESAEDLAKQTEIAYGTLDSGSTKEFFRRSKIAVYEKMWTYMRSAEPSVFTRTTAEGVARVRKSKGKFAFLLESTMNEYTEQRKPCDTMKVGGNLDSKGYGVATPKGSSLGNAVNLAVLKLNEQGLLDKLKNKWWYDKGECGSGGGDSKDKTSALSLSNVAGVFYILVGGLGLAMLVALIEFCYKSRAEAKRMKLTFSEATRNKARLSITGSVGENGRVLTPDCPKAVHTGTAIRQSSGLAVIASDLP

EC50 ([1]; read-out: EC50) [µM] | RUmax [2] [%] | RUmax [3] [%] | EC50 [4] [µM] | EC50 [5] [µM] | EC50 ([6]; read-out: EC50) [µM] | RUmax [7] [%] | EC50 ([1]; read-out: Log EC50 (converted)) [µM] | EC50 ([6]; read-out: Log EC50 (converted)) [µM] | RUmax [8] [%] | EC50 ([9]; read-out: EC50) [µM] | RUmax [10] [%] | EC50 ([9]; read-out: Log EC50 (converted)) [µM] | SMILES
18 |  |  | 42 | 52 | 4 |  | 15.8 |  |  |  |  |  | CCn1nnc(-c2o[nH]c(=O)c2CC(N)C(=O)O)n1 (racemic)
 | 94 | 83 |  |  |  | 95 |  |  |  |  |  |  | CCn1nnc(-c2onc(O)c2CC(N)C(=O)O)n1 (racemic)
 |  |  |  |  |  |  |  |  |  | 76 |  | 79.4 | N[C@@H](CCC(=O)O)C(=O)O [GLUTAMIC ACID]

Second part, the molecule before the results:

SMILES | EC50 ([1]; read-out: EC50) [µM] | RUmax [2] [%] | RUmax [3] [%] | EC50 [4] [µM] | EC50 [5] [µM] | EC50 ([6]; read-out: EC50) [µM] | RUmax [7] [%] | EC50 ([1]; read-out: Log EC50 (converted)) [µM] | EC50 ([6]; read-out: Log EC50 (converted)) [µM] | RUmax [8] [%] | EC50 ([9]; read-out: EC50) [µM] | RUmax [10] [%] | EC50 ([9]; read-out: Log EC50 (converted)) [µM]
CC(C)n1nnc(-c2onc(O)c2CC(N)C(=O)O)n1 (racemic) | 700 | 83 | 73 | 550 | 1000 | 160 | 73 |  |  |  |  |  | 
Cn1nnnc1-c1onc(O)c1CC(N)C(=O)O (racemic) | > 3000 | 79 |  | > 3000 | > 3000 | 3000 | 22 |  |  |  |  |  | 
CCCn1nnc(-c2onc(O)c2CC(N)C(=O)O)n1 (racemic) | 450 | 97 | 82 | 480 | 830 | 79 | 85 | 398 | 63.1 |  |  |  | 
NC(Cc1c(O)noc1-c1nnn(Cc2ccccc2)n1)C(=O)O (racemic) |  |  |  |  |  |  |  |  |  | 63 | 500 | 60 | 

From ChEMBL document CHEMBL1148746, “Functional characterization of Tet-AMPA [tetrazolyl-2-amino-3-(3-hydroxy-5-methyl- 4-isoxazolyl)propionic acid] analogues at ionotropic glutamate receptors GluR1-GluR4. The molecular basis for the functional selectivity profile of 2-Bn-Tet-AMPA” (J Med Chem, 2007)
